Activity calls are given as the source filed them. The rule behind the calls is not given here.
What was measured:
[1] = molecular target: T1, DNA topoisomerase 1 (Homo sapiens) (UniProt P11387); assay: Inhibition of recombinant human Topo1-mediated relation of supercoiled pBR322 DNA at 50 uM after 30 mins by agarose gel electrophoresis
T1 sequence (whole entry): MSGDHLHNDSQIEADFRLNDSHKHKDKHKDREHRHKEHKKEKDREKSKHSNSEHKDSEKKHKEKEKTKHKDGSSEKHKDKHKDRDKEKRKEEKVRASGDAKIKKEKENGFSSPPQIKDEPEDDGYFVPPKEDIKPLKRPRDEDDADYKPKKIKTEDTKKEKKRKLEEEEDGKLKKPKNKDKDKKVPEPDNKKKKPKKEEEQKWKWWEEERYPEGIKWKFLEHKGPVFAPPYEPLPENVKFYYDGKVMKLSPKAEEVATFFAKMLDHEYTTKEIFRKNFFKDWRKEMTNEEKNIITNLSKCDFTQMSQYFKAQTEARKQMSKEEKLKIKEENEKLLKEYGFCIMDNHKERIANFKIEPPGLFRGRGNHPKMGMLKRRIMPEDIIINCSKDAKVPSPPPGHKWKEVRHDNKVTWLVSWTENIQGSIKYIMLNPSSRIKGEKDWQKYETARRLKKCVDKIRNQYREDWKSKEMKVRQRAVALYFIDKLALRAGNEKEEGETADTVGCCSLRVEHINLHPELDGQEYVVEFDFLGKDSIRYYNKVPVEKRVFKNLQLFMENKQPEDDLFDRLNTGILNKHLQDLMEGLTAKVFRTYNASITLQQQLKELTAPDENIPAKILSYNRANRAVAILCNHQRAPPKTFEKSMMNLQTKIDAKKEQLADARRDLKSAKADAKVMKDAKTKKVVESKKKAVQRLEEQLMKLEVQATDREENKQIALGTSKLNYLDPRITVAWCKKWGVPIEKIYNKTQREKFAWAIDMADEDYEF
Method in brief: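 pBR322 at 100 ng with 1.0 unit recombinant human topo I. Incubated 30 min at 37 °C in 35 mM Tris-HCl pH 8.0, 5 mM MgCl2, 72 mM KCl, 0.01% BSA, 2 mM spermidine and 5 mM DTT. Run on 1% agarose in TAE at 100 V for 25 min. EB-stained gel viewed under UV.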

[2] = system: K562; assay: Antiproliferative activity against human K562 cells after 48 hrs by MTT assay; type: functional, cell-based; details: K562, 48 h
Method in brief: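 K562 suspension cells in RPMI-1640 with 10% FBS, 37 °C, 5% CO2. Seeded at 1.5×10^4 cells/well, exposed 48 h to final 50, 25, 10, 1 and 0.1 μM. MTT (5 mg/mL) added for 4 h at 37 °C. IC50 from the dose series.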

SMILES | inhibition [1] | IC50 [2] [µM]
COCCNC(=O)c1ccc(NCc2ccncc2)c2c(=O)c3cccc(OC)c3[nH]c12 | inactive | > 50
COCCNC(=O)c1ccc(NCc2cccnc2)c2c(=O)c3cccc(OC)c3[nH]c12 | inactive | > 50
COc1cccc2c(=O)c3c(N(Cc4ccccn4)Cc4ccccn4)ccc(C(=O)NCCCN(C)C)c3[nH]c12 | inactive | 13.5
COCCNC(=O)c1ccc(NCc2cccnc2)c2c(=O)c3cccc(C)c3[nH]c12 | inactive | > 50
COCCNC(=O)c1ccc(NCc2ccccn2)c2c(=O)c3cccc(OC)c3[nH]c12 | inactive | > 50
COc1cccc2c(=O)c3c(NCc4cccnc4)ccc(C(=O)NCCCN(C)C)c3[nH]c12 | Active | 11.3
COCCNC(=O)c1ccc(N(Cc2ccccn2)Cc2ccccn2)c2c(=O)c3cccc(C)c3[nH]c12 | inactive | 11.2
COCCNC(=O)c1ccc(NCc2ccccn2)c2c(=O)c3cccc(C)c3[nH]c12 | inactive | > 50
Cc1cccc2c(=O)c3c(NCc4cccnc4)ccc(C(=O)NCCCN(C)C)c3[nH]c12 | Active | 11.8
COc1cccc2c(=O)c3c(N(Cc4ccccn4)Cc4ccccn4)ccc(C(=O)NCCN(C)C)c3[nH]c12 | inactive | 13.9
COCCNC(=O)c1ccc(NCc2ccncc2)c2c(=O)c3cccc(C)c3[nH]c12 | inactive | > 50
COc1cccc2c(=O)c3c(NCc4ccncc4)ccc(C(=O)NCCCN(C)C)c3[nH]c12 | Active | 11.9

These reach a lower IC50 [2]. Values come first.

inhibition [1] | IC50 [2] [µM] | SMILES
Active | 8.25 | Cc1cccc2c(=O)c3c(NCc4ccncc4)ccc(C(=O)NCCCN(C)C)c3[nH]c12
Active | 6.45 | Cc1cccc2c(=O)c3c(NCc4ccccn4)ccc(C(=O)NCCCN(C)C)c3[nH]c12
Active | 6.33 | CN(C)CCNC(=O)c1ccc(NCc2ccncc2)c2c(=O)c3ccccc3[nH]c12
Active | 6.12 | COc1cccc2c(=O)c3c(NCc4ccccn4)ccc(C(=O)NCCCN(C)C)c3[nH]c12
Active | 6.07 | COc1cccc2c(=O)c3c(NCc4ccncc4)ccc(C(=O)NCCCCN(C)C)c3[nH]c12
Active | 3.08 | COc1cccc2c(=O)c3c(NCCc4ccncc4)ccc(C(=O)NCCN(C)C)c3[nH]c12
Active | 2.28 | COc1cccc2c(=O)c3c(NCc4ccccn4)ccc(C(=O)NCCN(C)C)c3[nH]c12
Active | 1.71 | Cc1cccc2c(=O)c3c(NCc4ccccn4)ccc(C(=O)NCCN(C)C)c3[nH]c12
Active | 1.36 | COc1cccc2c(=O)c3c(NCc4ccncc4)ccc(C(=O)NCCN(C)C)c3[nH]c12
Active | 1.09 | Cc1cccc2c(=O)c3c(NCc4cccnc4)ccc(C(=O)NCCN(C)C)c3[nH]c12
Active | 0.97 | CN(C)CCNC(=O)c1ccc(NCc2ccncc2)c2c(=O)c3cc(Cl)cc(Cl)c3[nH]c12
Active | 0.93 | COc1cccc2c(=O)c3c(NCc4cccnc4)ccc(C(=O)NCCN(C)C)c3[nH]c12
Active | 0.89 | CN(C)CCNC(=O)c1ccc(NCc2ccncc2)c2c(=O)c3cccc(C(F)(F)F)c3[nH]c12
 | 0.55 | COc1cccc2c1C(=O)c1c(O)c3c(c(O)c1C2=O)C[C@@](O)(C(=O)CO)C[C@@H]3O[C@H]1C[C@H](N)[C@H](O)[C@H](C)O1 [DOXORUBICIN]
